Laboratory results: ChEMBL document CHEMBL4033702, “Challenges in the development of an M4 PAM preclinical candidate: The discovery, SAR, and in vivo characterization of a series of 3-aminoazetidine-derived amides” (Bioorg Med Chem Lett, 2017)
Values after ≈ are worked out from the molar mass of the structure shown.

Assays:
[1] = Clearance in iv or po dosed Sprague-Dawley rat; format: ADME, organism-based; settings: in vivo
In short: (§1)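 IV and PO pharmacokinetics in male Sprague-Dawley rats, n = 1–3. The oral dose was a 2–3 mg/kg solution. Plasma clearance, Vss and oral bioavailability were determined.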

Brain = assay: Drug level in Sprague-Dawley rat brain at 0.1 mg/kg, po; format: ADME, organism-based; settings: in vivo, read-out: Drug uptake
Rattus norvegicus = assay: Reversal of amphetamine-induced hyperlocomotion in po dosed Sprague-Dawley rat pretreated 30 mins post habituation in the chamber followed by amphetamine injection after 30 mins measured after 60 mins; format: functional; settings: read-out: MED
In short: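 Male Sprague-Dawley rats, n = 6–24 per dose group, were habituated in the chamber for 30 min. The compound or vehicle (10% tween-80 in water, v/v) was then given orally. Amphetamine 0.75 mg/kg was injected subcutaneously 30 min later. Total ambulations over t = 60–120 min gave % reversal of AHL, reported as mean ± SEM.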

[2] = Clearance in Sprague-Dawley rat; format: ADME; settings: in vivo; in short: as §1
[3] = Kinetic solubility of the compound in FaSSIF at pH 6.5 measured after 1 hr; format: physicochemical; settings: read-out: Kinetic_solubility
Cytochrome P450 2D6 = Cytochrome P450 2D6 (Homo sapiens, UniProt P10635); assay: Time-dependent inhibition of CYP2D6 (unknown origin); format: ADME
Cytochrome P450 1A2 [4] = target: T1, Cytochrome P450 1A2 (Homo sapiens, UniProt P05177); assay: Inhibition of CYP1A2 (unknown origin); format: ADME
T1 sequence (P05177 whole entry): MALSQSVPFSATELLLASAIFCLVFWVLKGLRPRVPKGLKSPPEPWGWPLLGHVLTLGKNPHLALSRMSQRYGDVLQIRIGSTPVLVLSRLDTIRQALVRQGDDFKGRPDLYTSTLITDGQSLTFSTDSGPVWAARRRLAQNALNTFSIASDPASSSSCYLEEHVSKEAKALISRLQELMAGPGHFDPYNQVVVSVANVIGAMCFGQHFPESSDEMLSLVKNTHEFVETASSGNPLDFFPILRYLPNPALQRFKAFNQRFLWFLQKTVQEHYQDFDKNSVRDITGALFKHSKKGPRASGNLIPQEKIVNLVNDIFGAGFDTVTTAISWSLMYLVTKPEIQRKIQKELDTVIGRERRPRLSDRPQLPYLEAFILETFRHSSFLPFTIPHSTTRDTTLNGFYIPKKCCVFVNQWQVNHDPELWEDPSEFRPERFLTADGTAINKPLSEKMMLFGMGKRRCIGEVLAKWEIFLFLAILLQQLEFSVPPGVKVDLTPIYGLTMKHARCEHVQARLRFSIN

Cytochrome P450 2C19 = Cytochrome P450 2C19 (Homo sapiens, UniProt P33261); assay: Time-dependent inhibition of CYP2C19 (unknown origin); format: ADME
Canis familiaris [5] = assay: Volume of distribution at steady state in iv or po dosed Mongrel dog; format: ADME, organism-based, Canis lupus familiaris; settings: in vivo
In short: (§2)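 IV and PO pharmacokinetics in female mongrel dogs, n = 1–2. The oral dose was a 2–3 mg/kg solution. Vss and oral bioavailability were determined.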

Cytochrome P450 1A2 [6] = target: T1, Cytochrome P450 1A2; assay: Time-dependent inhibition of CYP1A2 (unknown origin); format: ADME
Canis familiaris [7] = assay: Oral bioavailability in Mongrel dog at 2 to 3 mg/kg; format: ADME, organism-based, Canis lupus familiaris; settings: in vivo; in short: as §2
[8] = target: T2, Muscarinic acetylcholine receptor M4 (Homo sapiens, UniProt P08173); assay: Positive allosteric modulation of human M4 receptor expressed in CHO cells co-expressing Gqi5 assessed as increase in acetylcholine-induced calcium mobilization
T2 sequence (P08173 whole entry): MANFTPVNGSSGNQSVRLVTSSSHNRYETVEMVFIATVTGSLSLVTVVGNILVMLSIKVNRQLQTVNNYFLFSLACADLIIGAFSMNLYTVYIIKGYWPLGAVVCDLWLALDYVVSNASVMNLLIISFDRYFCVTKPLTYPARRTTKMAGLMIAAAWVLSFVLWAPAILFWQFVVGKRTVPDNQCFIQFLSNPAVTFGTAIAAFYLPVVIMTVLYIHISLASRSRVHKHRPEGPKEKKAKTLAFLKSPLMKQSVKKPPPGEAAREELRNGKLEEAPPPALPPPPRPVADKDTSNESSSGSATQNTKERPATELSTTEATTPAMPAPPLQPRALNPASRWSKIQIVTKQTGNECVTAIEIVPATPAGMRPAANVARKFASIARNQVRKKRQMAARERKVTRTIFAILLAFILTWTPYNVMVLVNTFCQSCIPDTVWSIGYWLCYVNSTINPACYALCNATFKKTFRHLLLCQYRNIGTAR

[9] = target: T3, Muscarinic acetylcholine receptor M4 (Rattus norvegicus) (UniProt P08485); assay: Activity at rat M4 receptor assessed as acetylcholine-induced calcium mobilization; format: functional
T3 sequence (whole entry): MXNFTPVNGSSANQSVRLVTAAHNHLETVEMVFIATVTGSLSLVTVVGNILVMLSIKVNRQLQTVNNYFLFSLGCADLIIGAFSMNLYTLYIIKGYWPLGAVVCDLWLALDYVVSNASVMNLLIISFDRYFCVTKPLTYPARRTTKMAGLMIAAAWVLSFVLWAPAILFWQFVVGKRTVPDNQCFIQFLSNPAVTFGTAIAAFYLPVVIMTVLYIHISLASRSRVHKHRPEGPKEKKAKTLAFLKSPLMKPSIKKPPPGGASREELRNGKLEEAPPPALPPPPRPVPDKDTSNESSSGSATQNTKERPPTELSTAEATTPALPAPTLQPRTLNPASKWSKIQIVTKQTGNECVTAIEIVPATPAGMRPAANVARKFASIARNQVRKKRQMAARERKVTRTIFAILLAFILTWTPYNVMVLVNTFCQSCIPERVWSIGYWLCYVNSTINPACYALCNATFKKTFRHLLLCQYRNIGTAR
In short: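 Ca2+ mobilization read-out. Acetylcholine concentration-response curves were run in the presence of the PAM to measure the fold-shift. An operational model was fitted to derive the PAM's affinity (KB) and cooperativity (αβ).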

[10] = Aqueous solubility of the compound at pH 7.4; format: physicochemical; settings: buffer

Chain of Cytochrome P450 2D6 (P10635 whole entry): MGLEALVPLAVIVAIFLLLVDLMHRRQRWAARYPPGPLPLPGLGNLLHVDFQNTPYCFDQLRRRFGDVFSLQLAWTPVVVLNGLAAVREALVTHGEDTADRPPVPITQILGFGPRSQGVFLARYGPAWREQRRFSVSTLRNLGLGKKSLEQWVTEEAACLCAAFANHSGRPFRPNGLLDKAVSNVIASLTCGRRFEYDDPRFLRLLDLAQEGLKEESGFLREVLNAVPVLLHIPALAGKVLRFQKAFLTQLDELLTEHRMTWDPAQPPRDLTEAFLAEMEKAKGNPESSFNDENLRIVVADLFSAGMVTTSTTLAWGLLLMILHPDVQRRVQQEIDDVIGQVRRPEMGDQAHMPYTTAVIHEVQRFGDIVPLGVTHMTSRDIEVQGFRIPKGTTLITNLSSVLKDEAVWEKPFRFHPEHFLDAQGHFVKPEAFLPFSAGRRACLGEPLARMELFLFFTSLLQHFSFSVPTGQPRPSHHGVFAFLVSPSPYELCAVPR
Chain of Cytochrome P450 2C19 (P33261 whole entry): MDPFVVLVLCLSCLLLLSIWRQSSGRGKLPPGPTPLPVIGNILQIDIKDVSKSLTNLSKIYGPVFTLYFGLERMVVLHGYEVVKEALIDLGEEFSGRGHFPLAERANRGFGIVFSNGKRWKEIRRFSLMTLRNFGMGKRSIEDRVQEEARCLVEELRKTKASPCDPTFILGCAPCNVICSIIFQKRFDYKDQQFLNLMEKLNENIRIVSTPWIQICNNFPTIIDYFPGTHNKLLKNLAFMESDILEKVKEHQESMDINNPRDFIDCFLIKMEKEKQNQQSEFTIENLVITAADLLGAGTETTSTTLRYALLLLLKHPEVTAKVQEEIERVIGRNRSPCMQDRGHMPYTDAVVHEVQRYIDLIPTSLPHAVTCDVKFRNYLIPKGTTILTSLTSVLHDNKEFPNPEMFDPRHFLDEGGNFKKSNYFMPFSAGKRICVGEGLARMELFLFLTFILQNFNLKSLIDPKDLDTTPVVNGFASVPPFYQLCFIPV

Cc1nnc2sc(C(=O)NC3CN(c4cccc(F)c4F)C3)c(N)c2c1C
clearance [1]: 16 mL/min/kg
concentration (Brain): 9.9 nM
minimal effective dose (Rattus norvegicus): 0.3 mg/kg
clearance [2]: 16 mL/min/kg
solubility kinetic at 1 h [3]: 15 µg/mL (≈ 38.5 µM)
TDI (Cytochrome P450 2D6): Not Active
IC50 (Cytochrome P450 1A2 [4]): 25 µM
TDI (Cytochrome P450 2C19): Not Active
Vdss (Canis familiaris [5]): 1.6 L/kg
TDI (Cytochrome P450 1A2 [6]): Not Active
F (Canis familiaris [7]): 20%
EC50 [8]: 0.019 µM
Kb [9]: 0.12 µM
solubility [10]: 1.8 µM (≈ 0.701 µg/mL)
